Assay results reported in ChEMBL document CHEMBL1147524, “Modified norcantharidins; synthesis, protein phosphatases 1 and 2A inhibition, and anticancer activity” (Bioorg Med Chem Lett, 2004).

Assays:
HT-29 = experiment: 50% growth inhibition of HT-29 (human colorectal carcinoma) cell line compared with untreated control cells; assay type: functional
Outline: (§1)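 MTT assay in cells in logarithmic growth, plated in triplicate at 2,500–3,500 cells/well and grown 24 h before test agent was added (day 0). Cultures at 37 °C, 5% CO₂, in media with 10% foetal bovine serum, penicillin, streptomycin and glutamine. Agents were dissolved in DMSO as 5 mM stocks. Absorbance was read at 540 nm. GI50 was taken from the optical density difference between day 0 and the end of drug exposure.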

G-401 = experiment: 50% growth inhibition of G401 (human kidney carcinoma) cell line compared with untreated control cells; assay type: functional; outline: as §1
NCI-H460 = experiment: 50% growth inhibition of H460 (human lung carcinoma) cell line compared with untreated control cells; assay type: functional; outline: as §1
[1] = Inhibitory activity against protein phosphatase 2A from human red blood cells
Outline: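 Purified PP2A (0.3 mU/well) was preincubated 10 min with inhibitor in 50 mM Tris–HCl, pH 7.0, with CaCl₂. The reaction was started with hexapeptide substrate […] (200 μM), run 60 min at room temperature, and stopped with malachite green. A650 was read after 10 min. IC50 came from dose–response curves as the mean of three independent replicates.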

A2780 = experiment: 50% growth inhibition of A2780 (Human ovarian carcinoma) cell line compared with untreated control cells; assay type: functional; outline: as §1
L1210 = experiment: 50% growth inhibition of L1210 (murine leukemia) cell line compared with untreated control cells; assay type: functional; conditions: Mus musculus; outline: as §1

| Structure (SMILES) | GI50 (HT-29) [µM] | GI50 (G-401) [µM] | GI50 (NCI-H460) [µM] | IC50 [1] [µM] | GI50 (A2780) [µM] | GI50 (L1210) [µM] |
| --- | --- | --- | --- | --- | --- | --- |
| COC(=O)C1C(C(=O)Nc2ccc(Cl)cc2)[C@H]2CC[C@@H]1O2 (stereo not given in full) | > 100 | > 100 | > 100 | > 100 | 98 | > 100 |
| COC(=O)c1cccc(NC(=O)C2C(C(=O)O)[C@@H]3C=C[C@H]2O3)c1 (stereo not given in full) | > 100 | > 100 | > 100 | 12 | 97 | > 100 |
| O=C(O)c1cccc(NC(=O)C2C(C(=O)O)[C@@H]3C=C[C@H]2O3)c1 (stereo not given in full) | > 100 | > 100 | > 100 | 7 | 82 | > 100 |
| N#CC[C@]12C=C[C@H](O1)[C@@H]1C(=O)OC(=O)C12 (stereo not given in full) | > 100 | > 100 | > 100 | > 100 | 85 | > 100 |
| COC(=O)c1cccc(NC(=O)C2C(C(=O)O)[C@@H]3CC[C@H]2O3)c1 (stereo not given in full) | > 100 | > 100 | > 100 | 7.7 | 90 | > 100 |
| CCOC(=O)c1ccc(NC(=O)C2C(C(=O)O)[C@@H]3C=C[C@H]2O3)cc1 (stereo not given in full) | > 100 | > 100 | > 100 | 21 | 83 | > 100 |
| CC(=O)NC[C@@]12C=C[C@@H](O1)C1C(=O)OC(=O)[C@H]12 (stereo not given in full) | > 100 | > 100 | > 100 | > 100 | 98 | > 100 |
| CN(C)C(=O)C1C(C(=O)O)[C@@H]2C=C[C@H]1O2.CNC (stereo not given in full) | 49 | 25 | 41 | 3.2 | 40 | 48 |
| CC(=O)NC[C@@]12CC[C@@H](O1)C1C(=O)OC(=O)[C@H]12 (stereo not given in full) | > 100 | > 100 | > 100 | > 100 | 95 | > 100 |
| CN.CNC(=O)C1C(C(=O)O)[C@@H]2C=C[C@H]1O2 (stereo not given in full) | 89 | > 100 | > 100 | > 100 | 88 | > 100 |
| CCOC(=O)c1ccc(NC(=O)C2C(C(=O)O)[C@@H]3CC[C@H]2O3)cc1 (stereo not given in full) | > 100 | > 100 | > 100 | 9.2 | 80 | > 100 |
| O=C(OC[C@H]1C[C@@H]2O[C@H]1[C@H]1C(=O)OC(=O)[C@H]12)c1ccccc1 | 57 | 53 | 43 | 13 | 30 | 49 |
| O=C1OC(=O)C2C1[C@@H]1CC[C@H]2O1 (stereo not given in full) | 33 | 35 | 50 | 0.96 | 39 | 13 |
| O=C(O)C1C(C(=O)OCc2ccccc2)[C@H]2CC[C@@H]1O2 (single isomer, unassigned) | > 100 | > 100 | > 100 | > 100 | 81 | > 100 |
| C[C@@]12C(=O)OC(=O)[C@]1(C)[C@H]1CC[C@@H]2O1 [CANTHARIDIN] | 6.4 | 3.5 | 4.3 | 0.6 | 10 | 15 |
